Positions count from the first letter of the chain named.

As usually defined, the inhibition is how much of the control response was suppressed. The IC50 is the concentration that gives 50% inhibition. The low end stands for inhibition by little substance, the high end for a need for much substance.

Holding throughout (format): cell-based
The target in assay [1] is T1, Kir3.1/3.2 (GIRK) (Homo sapiens, UniProt P48051+P48549).
T1 sequence (P48549 1-501): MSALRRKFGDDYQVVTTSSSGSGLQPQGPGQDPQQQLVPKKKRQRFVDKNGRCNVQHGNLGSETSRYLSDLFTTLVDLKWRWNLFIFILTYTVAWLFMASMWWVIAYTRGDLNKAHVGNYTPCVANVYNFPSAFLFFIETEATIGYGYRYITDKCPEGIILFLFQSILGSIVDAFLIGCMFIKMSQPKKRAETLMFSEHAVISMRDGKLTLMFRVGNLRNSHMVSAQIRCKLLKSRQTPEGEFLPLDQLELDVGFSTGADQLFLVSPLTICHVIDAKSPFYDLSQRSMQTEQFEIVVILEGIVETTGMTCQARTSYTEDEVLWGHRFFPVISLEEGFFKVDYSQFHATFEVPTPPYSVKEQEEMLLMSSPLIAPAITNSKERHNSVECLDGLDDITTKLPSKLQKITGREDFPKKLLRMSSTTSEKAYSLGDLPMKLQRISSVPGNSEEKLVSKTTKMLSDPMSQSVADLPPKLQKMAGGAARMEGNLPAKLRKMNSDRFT
T1 sequence (P48051 1-423): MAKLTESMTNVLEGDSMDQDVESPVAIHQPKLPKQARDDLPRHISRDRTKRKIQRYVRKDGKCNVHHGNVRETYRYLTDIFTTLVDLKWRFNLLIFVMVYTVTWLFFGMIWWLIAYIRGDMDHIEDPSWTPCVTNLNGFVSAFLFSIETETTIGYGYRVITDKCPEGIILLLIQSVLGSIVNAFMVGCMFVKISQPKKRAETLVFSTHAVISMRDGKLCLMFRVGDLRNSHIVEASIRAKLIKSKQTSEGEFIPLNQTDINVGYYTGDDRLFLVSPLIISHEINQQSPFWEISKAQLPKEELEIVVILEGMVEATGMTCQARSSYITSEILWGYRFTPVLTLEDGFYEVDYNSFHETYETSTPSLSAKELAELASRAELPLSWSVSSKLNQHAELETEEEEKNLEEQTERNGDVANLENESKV
The assay is described as follows: Tl+ flux assay, mGluR8-activated GIRK in HEK-293 cells. The note with it: from Tl+ flux IC50 values. The procedure, abridged: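 mGluR8/GIRK/HEK monoclonal cells stably expressing Kir3.1/3.2, M4 receptor and rat mGlu8a, loaded with FluoZin-2. Test compound pre-incubated 20 min (1:3 serial dilutions from 10 mM DMSO stock). Tl+ buffer (12 mM Tl2SO4, pH 7.3) added with glutamate at EC80, set daily from an 11-point curve. Imaged at 1 Hz (ex 470, em 540 nm), 20–23°C. Slope taken 5–15 s post-addition, vehicle-corrected. CRC n = 3. Selectivity taken from the Tl+ flux IC50 values for GIRK and Kir1.1-S44D.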

For assay [2], the target named is T2, Kir1.1 (Rattus norvegicus, UniProt P35560).
T2 sequence (P35560 1-391): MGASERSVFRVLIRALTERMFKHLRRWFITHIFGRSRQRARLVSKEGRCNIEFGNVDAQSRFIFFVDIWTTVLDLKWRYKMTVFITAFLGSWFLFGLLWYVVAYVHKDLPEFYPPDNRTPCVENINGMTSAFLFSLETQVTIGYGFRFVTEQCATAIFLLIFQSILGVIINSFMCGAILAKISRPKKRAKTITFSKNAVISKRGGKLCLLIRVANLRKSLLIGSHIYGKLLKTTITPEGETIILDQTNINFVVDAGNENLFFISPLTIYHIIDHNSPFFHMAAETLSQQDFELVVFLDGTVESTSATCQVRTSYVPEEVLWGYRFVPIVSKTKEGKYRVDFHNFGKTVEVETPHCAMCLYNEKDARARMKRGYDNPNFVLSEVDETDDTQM
The assay is described as follows: Two-electrode voltage clamp in Xenopus oocytes, Kir1.1. The procedure, abridged: (§1)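 Stage V–VI Xenopus oocytes were defolliculated with 1 mg/mL collagenase and injected with 0.5–10 ng cRNA. They were kept at 16°C in modified L-15 for 24–72 h. Two-electrode voltage clamp at 20–23°C: held at −75 mV and stepped to −120 mV for 200 ms every 5 s, with current at −120 mV tracked over time. Test compound (50 μM) was perfused, then 2 mM Ba2+. Time constant of inhibition derived.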
In general terms: Two-electrode voltage clamp holds a large cell at a set potential and records current.

Assay [3] has as its target T3, Kir1.1 (S44D) (Rattus norvegicus, UniProt P35560, S44D).
T3 sequence (P35560 1-391 S44D): T2 sequence (P35560 1-391) with S44D
In words: Tl+ flux assay, tetracycline-inducible Kir1.1-S44D T-REx-HEK-293 cells. The note with it: IC50 Kir1.1, Tl+ flux, mean ± SEM (n = 3). The procedure, abridged: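 Monoclonal C1 T-REx-HEK-293 Kir1.1-S44D cells were grown in DMEM with 10% FBS, penicillin/streptomycin, 5 μg/mL blasticidin S and 250 μg/mL hygromycin. Channel expression was induced overnight with tetracycline. Cells were loaded with FluoZin-2 and pre-treated with test compound from 1:3 serial dilutions. Extracellular Tl+ was then added and fluorescence imaged kinetically at 20–23°C. CRC, mean ± SEM, n = 3.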

For assay [4], the target named is T4, Kir2.3 (Homo sapiens, UniProt P48050).
T4 sequence (P48050 1-445): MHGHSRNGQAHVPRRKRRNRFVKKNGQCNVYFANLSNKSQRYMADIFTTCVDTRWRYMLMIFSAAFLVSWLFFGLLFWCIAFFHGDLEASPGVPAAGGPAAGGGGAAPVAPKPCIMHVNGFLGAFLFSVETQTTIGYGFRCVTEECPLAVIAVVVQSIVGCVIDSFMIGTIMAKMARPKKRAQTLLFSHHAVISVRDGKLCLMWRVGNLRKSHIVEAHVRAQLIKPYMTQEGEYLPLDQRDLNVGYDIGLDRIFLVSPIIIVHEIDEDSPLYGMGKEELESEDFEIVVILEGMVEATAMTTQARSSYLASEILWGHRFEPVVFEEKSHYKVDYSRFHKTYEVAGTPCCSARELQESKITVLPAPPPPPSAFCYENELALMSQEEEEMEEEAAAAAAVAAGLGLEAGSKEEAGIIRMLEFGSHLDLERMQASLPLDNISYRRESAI
In words: Two-electrode voltage clamp in Xenopus oocytes, Kir2.3. The procedure, abridged:
as §1

Turning to `Cc1ccc(OCC(O)Cn2c(=N)n(Cc3ccccc3)c3ccccc32)cc1` (stereo not drawn) [Compound 1, 1-(3-benzyl-2-imino-2,3-dihydro-1H-benzo[d]imidazol-1-yl)-3-(p-tolyloxy)propan-2-ol], the “selectivity for GIRK over Kir1.1” value in assay [1] stood at 10 fold. Further, the “time constant of Kir1.1 inhibition” value in assay [2] (TEVC oocytes, 50 μM, n = 8) is given as 95 ± 15 s. Moreover, the inhibition at 50 µM in assay [2] (read-out: inhibition of Kir1.1) came out at 4.3 ± 1.7%; in assay [4] (read-out: inhibition of Kir2.3), 80.9 ± 5%. In assay [3], this molecule yielded an IC50 of 10.8 ± 3.8 µM. For the same molecule, the “time constant (τ) of Kir2.3 inhibition” value in assay [4] (TEVC oocytes, 50 μM, n = 7) amounted to 154 ± 32 s.

(Values after paper PMC3254186 (Frontiers in Pharmacology, 2011).)
